This is an account of results in ChEMBL document CHEMBL3272109, “3-Substituted pyrazole derivatives as inhibitors and inactivators of liver alcohol dehydrogenase” (J Med Chem, 1979).

One experiment concerns the target Alcohol dehydrogenase (Equus caballus, UniProt P00327+P00328). In words: Inhibition of horse liver alcohol dehydrogenase using ethanol as substrate assessed as dissociation constant by spectrophotometric titration in presence of 1 mM NAD+. Summed up:
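Difference titration at 300 nm, 0.1 M sodium phosphate pH 7.0, 25 °C, 1 mM NAD⁺, in a double-sector cuvette (0.438-mm path) against a separated-sector reference. Either 19–27 μM enzyme was titrated with pyrazole, or 100 μM pyrazole was titrated with enzyme. Kd from a Scatchard least-squares fit; SD of three determinations.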

Experiment [1] addresses T1, Alcohol dehydrogenase (Equus caballus) (UniProt P00327+P00328). In words: Reversible inhibition of horse liver alcohol dehydrogenase using ethanol as substrate by stopped-flow method in presence of 1 mM NAD+.
The target in experiment [2] is T1, Alcohol dehydrogenase (Equus caballus). In words: Competitive inhibition of horse liver alcohol dehydrogenase using ethanol as substrate by spectrophotometric titration in presence of 1 mM NAD+. Summed up: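 Purified horse liver EE isoenzyme, dialysed and gel-filtered free of ethanol; 10 nM enzyme. Ethanol varied at 0.4–2 mM with NAD⁺ fixed at 1 mM, in 33 mM sodium phosphate pH 7, 25 °C. Rates recorded spectrophotometrically. Constants come from fitting to the competitive inhibition equation; errors are standard errors of the fit.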

Experiment [3] shares this target. In words: Reversible inhibition of horse liver alcohol dehydrogenase using ethanol as substrate at 1 mM measured after 100-fold dilution in presence of NAD+. The arrangement: scale not given: the % may be the effect or the level left.
Experiment [4] shares this target. In words: Reversible inhibition of horse liver alcohol dehydrogenase using ethanol as substrate assessed as increase in enzyme activity at 1 mM measured after 40 mins of 100-fold dilution by stopped-flow method in presence of NAD+. The arrangement: scale not given: the % may be the effect or the level left. Summed up:
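0.94 μN enzyme was preincubated with 1 mM NAD⁺ and 1 mM pyrazole, then diluted 100-fold into assay mix (0.55 M ethanol, 1.75 mM NAD⁺, pH 9, 25 °C). NAD⁺ reduction followed at 340 nm for 40 min. Rates were taken as tangents at various times and expressed versus the original activity; an apparent first-order dissociation rate constant was derived.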

Experiment [5] has the same target. In words: Reversible inhibition of horse liver alcohol dehydrogenase using ethanol as substrate assessed as remaining enzyme activity at 1 mM by stopped-flow method in presence of 1 mM NAD+.
Experiment [6] shares this target. In words: Inactivation of horse liver alcohol dehydrogenase using ethanol as substrate at 10 mM up to 5 mins by spectrophotometric titration. Summed up: (§1)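 Enzyme (1 mg/mL) incubated with reagent under 5 min in 0.1 M Na₂P₂O₇ adjusted to pH 8.0 with H₃PO₄, 25 °C, with NAD⁺ where stated. Then 10 μL of reaction mixture diluted into 1 mL standard assay mixture, and the initial velocity of NADH production measured. Activity is given relative to the original.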

For experiment [7] the target is unchanged. In words: Inactivation of horse liver alcohol dehydrogenase using ethanol as substrate at 10 to 200 mM up to 5 mins by spectrophotometric titration in presence of 1 mM NAD+. Summed up: as §1
The target is the same in experiment [8]. In words: Inactivation of horse liver alcohol dehydrogenase using ethanol as substrate at 200 mM up to 5 mins by spectrophotometric titration. Summed up:
as §1

Experiment [9] has the same target. In words: Reversible inhibition of horse liver alcohol dehydrogenase using ethanol as substrate assessed as reduction in enzyme activity at 0.1 mM compound in diluted assay mixture measured after 20 to 40 mins by stopped-flow method in presence of NAD+.

Active and inactive are the calls of the source. The rule behind the calls is not given here.

With `OCCc1cn[nH]c1`, the Kd on Alcohol dehydrogenase was found to be 0.77 µM.

As to `c1cn[nH]c1` [PYRAZOLE], the Kd at Alcohol dehydrogenase amounted to 0.2 µM. Moreover, in [1], the Activity was 3 ×10⁵ /M/s.

`Cc1cn[nH]c1` [FOMEPIZOLE]: the Kd at Alcohol dehydrogenase came out at 0.013 µM.

With `OCCc1cc[nH]n1`, at Alcohol dehydrogenase, the Kd was found to be 170 µM. For the same molecule, the inhibition entry in experiment [2] is “Active”.

As to `ClCCc1cc[nH]n1`, the Activity was 10% in experiment [3], no less than 48% in experiment [4] and 67% in experiment [5]. Moreover, the Kd on Alcohol dehydrogenase amounted to 200 µM. Also, the inhibition result in experiment [2] was “Active”.

Turning to `OCCCc1cn[nH]c1`, the Kd on Alcohol dehydrogenase is 0.56 µM.

`CC(=O)c1cc[nH]n1`: on Alcohol dehydrogenase, the Kd was 5100 µM. Besides, the inhibition entry in [2] was “Active”.

Consider `ClCCCc1cn[nH]c1`, for which the Kd at Alcohol dehydrogenase stood at 0.02 µM.

On to `Cc1cc[nH]n1`, for which, at Alcohol dehydrogenase, the Kd stood at 125 µM. Besides, in [2], the inhibition result was “Active”.

For `ClCc1cc[nH]n1`, the Activity in experiment [6] is 36%; in experiment [8] it was 98%. For the same molecule, the result in experiment [7] was inactive. Besides, the inhibition result in [2] is “Active”.

Regarding `OCc1cc[nH]n1`, the Kd on Alcohol dehydrogenase is 150 µM. Besides, the inhibition result in [2] is “Active”.

For `OCc1cn[nH]c1`, the Kd at Alcohol dehydrogenase amounted to 3.6 µM.

As for `ClCCCc1cc[nH]n1`, the inhibition in [9] was 52%. Further, the Activity in experiment [3] is 10%; in [4] it was no less than 48%; in [5], 67%. The Kd at Alcohol dehydrogenase was 40 µM. The inhibition entry in experiment [2] was “Active”.

As for `OCCCc1cc[nH]n1`, the Kd at Alcohol dehydrogenase worked out at 60 µM. For the same molecule, the inhibition entry in [2] is “Active”.

`O=C(O)c1cc[nH]n1`: the Kd on Alcohol dehydrogenase was determined as 6500 µM. Also, the inhibition result in [2] is “Active”.

As for `ClCc1cn[nH]c1`, at Alcohol dehydrogenase, the Kd came to 2.7 µM.

One may read the Kd as a measure of binding affinity in units of concentration. As a reminder, the inhibition is the share of the control response that was lost under treatment.
